{"source": "ChEMBL document CHEMBL1141135", "about": "“A positron emission tomography radioligand for the in vivo labeling of metabotropic glutamate 1 receptor: (3-ethyl-2-[11C]methyl-6-quinolinyl)(cis- 4-methoxycyclohexyl)methanone” (J Med Chem, 2005)", "key": {"[1]": {"experiment": "Uptake in rat cerebellum 10 minutes after administration of the radiolabeled [11C]-compound", "type": "ADME, tissue-based", "settings": "in vivo", "procedure,_shortened": "(§1)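 Male Sprague-Dawley rats received the [11C] radioligand iv and were sacrificed at 10, 30 or 60 min. Brain regions were dissected and radioactivity counted. Uptake is expressed as %ID/g, mean ± SD, n = 3 animals per group.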"}, "[2]": {"experiment": "Uptake in rat blood 10 minutes after administration of the radiolabeled [11C]-compound", "type": "ADME, tissue-based"}, "[3]": {"molecular_target": "Metabotropic glutamate receptor 5 (Rattus norvegicus, UniProt P31424)", "sequence (P31424 whole entry)": "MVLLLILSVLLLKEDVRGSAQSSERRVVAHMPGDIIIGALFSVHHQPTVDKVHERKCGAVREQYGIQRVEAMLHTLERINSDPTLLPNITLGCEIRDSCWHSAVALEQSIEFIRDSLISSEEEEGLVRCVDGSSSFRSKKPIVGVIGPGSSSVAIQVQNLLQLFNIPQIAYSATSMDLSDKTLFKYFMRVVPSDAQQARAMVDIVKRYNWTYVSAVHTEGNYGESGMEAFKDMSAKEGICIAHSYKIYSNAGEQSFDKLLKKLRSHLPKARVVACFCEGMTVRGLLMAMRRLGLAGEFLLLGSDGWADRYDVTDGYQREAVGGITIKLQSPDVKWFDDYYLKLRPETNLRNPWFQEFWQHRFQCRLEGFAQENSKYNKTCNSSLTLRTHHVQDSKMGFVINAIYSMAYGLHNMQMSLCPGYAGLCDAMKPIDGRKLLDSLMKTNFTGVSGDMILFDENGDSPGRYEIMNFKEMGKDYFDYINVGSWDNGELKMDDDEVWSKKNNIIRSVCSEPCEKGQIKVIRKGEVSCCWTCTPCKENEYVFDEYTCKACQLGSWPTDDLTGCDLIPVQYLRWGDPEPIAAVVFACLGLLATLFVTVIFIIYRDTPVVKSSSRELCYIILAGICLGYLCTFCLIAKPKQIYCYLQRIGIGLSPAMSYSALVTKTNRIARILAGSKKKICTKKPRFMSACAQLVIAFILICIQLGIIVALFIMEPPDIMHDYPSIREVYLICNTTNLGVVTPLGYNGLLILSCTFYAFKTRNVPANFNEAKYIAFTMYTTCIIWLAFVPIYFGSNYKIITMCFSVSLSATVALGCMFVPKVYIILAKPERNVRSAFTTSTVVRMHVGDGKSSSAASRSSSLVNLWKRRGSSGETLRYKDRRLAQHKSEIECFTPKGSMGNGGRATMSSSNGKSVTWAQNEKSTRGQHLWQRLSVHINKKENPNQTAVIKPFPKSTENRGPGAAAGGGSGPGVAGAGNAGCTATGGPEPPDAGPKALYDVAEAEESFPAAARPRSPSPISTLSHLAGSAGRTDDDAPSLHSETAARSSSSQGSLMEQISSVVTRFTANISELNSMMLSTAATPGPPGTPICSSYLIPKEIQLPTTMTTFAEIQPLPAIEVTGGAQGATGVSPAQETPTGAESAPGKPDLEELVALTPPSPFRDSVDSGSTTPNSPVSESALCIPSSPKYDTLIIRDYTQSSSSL", "experiment": "In vitro affinity for cloned rat metabotropic glutamate 5 receptors stably expressed on CHO cells determined in radioligand binding assay", "type": "cell-based"}, "[4]": {"experiment": "Uptake in rat hippocampus 10 minutes after administration of the radiolabeled [11C]-compound", "type": "ADME, tissue-based", "settings": "in vivo", "procedure,_shortened": "as §1"}, "[5]": {"experiment": "Uptake in rat cerebellum 30 minutes after administration of the radiolabeled [11C]-compound", "type": "ADME, tissue-based", "settings": "in vivo, 0.5 h", "procedure,_shortened": "as §1"}, "[6]": {"experiment": "Uptake in rat medulla 10 minutes after administration of the radiolabeled [11C]-compound", "type": "ADME, tissue-based, Medulla of organ", "settings": "in vivo", "procedure,_shortened": "as §1"}, "[7]": {"experiment": "Uptake in rat hippocampus 30 minutes after administration of the radiolabeled [11C]-compound", "type": "ADME, tissue-based", "settings": "in vivo, 0.5 h", "procedure,_shortened": "as §1"}, "[8]": {"experiment": "Uptake in rat striatum 30 minutes after administration of the radiolabeled [11C]-compound", "type": "ADME, tissue-based", "settings": "in vivo, 0.5 h", "procedure,_shortened": "as §1"}, "[9]": {"experiment": "Uptake in rat medulla 60 minutes after administration of the radiolabeled [11C]-compound", "type": "ADME, tissue-based, Medulla of organ", "settings": "in vivo, 1 h", "procedure,_shortened": "as §1"}, "[10]": {"experiment": "Uptake in rat striatum 10 minutes after administration of the radiolabeled [11C]-compound", "type": "ADME, tissue-based", "settings": "in vivo", "procedure,_shortened": "as §1"}, "[11]": {"experiment": "Uptake in rat frontal cortex 10 minutes after administration of the radiolabeled [11C]-compound", "type": "ADME, tissue-based", "settings": "in vivo", "procedure,_shortened": "as §1"}, "[12]": {"experiment": "Uptake in rat frontal cortex 30 minutes after administration of the radiolabeled [11C]-compound", "type": "ADME, tissue-based", "settings": "in vivo, 0.5 h", "procedure,_shortened": "as §1"}, "[13]": {"experiment": "Uptake in rat striatum 60 minutes after administration of the radiolabeled [11C]-compound", "type": "ADME, tissue-based", "settings": "in vivo, 1 h", "procedure,_shortened": "as §1"}, "[14]": {"experiment": "Uptake in rat cerebellum 60 minutes after administration of the radiolabeled [11C]-compound", "type": "ADME, tissue-based", "settings": "in vivo, 1 h", "procedure,_shortened": "as §1"}, "[15]": {"molecular_target": "Metabotropic glutamate receptor 1 (Rattus norvegicus, UniProt P23385)", "sequence (P23385 whole entry)": "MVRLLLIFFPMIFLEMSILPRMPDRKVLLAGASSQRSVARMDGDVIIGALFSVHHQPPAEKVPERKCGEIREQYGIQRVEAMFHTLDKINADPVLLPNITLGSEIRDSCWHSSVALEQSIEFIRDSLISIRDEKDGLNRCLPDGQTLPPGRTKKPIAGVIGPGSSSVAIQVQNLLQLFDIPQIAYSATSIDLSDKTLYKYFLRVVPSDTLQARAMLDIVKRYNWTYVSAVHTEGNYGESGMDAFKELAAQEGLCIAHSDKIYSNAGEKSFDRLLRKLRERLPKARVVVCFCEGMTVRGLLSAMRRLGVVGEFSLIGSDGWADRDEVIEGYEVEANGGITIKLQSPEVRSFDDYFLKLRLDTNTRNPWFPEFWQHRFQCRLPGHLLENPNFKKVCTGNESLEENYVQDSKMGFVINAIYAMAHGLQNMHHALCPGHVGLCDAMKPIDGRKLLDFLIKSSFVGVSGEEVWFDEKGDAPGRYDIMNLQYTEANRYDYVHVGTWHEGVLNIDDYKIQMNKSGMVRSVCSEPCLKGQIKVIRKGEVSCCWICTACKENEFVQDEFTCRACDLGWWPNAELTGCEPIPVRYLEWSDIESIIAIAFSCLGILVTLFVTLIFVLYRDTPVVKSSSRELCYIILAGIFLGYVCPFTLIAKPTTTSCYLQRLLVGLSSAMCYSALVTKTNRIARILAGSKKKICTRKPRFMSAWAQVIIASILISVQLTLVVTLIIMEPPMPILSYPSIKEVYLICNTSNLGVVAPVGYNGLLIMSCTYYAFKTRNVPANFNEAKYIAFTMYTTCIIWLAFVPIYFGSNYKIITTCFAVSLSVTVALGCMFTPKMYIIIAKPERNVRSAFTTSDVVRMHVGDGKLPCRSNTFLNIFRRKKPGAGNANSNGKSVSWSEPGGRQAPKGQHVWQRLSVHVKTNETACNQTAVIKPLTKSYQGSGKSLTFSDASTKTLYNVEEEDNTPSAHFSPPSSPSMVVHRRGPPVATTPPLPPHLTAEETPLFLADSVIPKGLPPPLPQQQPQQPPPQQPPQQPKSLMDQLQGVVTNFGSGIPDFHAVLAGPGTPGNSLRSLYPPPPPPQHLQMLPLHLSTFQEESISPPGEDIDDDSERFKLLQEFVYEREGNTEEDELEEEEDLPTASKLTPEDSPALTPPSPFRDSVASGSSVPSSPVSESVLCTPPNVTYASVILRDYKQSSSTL", "experiment": "In vitro affinity for cloned rat metabotropic glutamate 1 receptors stably expressed on CHO cells determined using [3H]-R214127 as radioligand", "type": "cell-based"}, "[16]": {"experiment": "Uptake in rat frontal cortex 60 minutes after administration of the radiolabeled [11C]-compound", "type": "ADME, tissue-based", "settings": "in vivo, 1 h", "procedure,_shortened": "as §1"}, "[17]": {"experiment": "Uptake in rat hippocampus 60 minutes after administration of the radiolabeled [11C]-compound", "type": "ADME, tissue-based", "settings": "in vivo, 1 h", "procedure,_shortened": "as §1"}, "[18]": {"experiment": "Uptake in rat blood 30 minutes after administration of the radiolabeled [11C]-compound", "type": "ADME, tissue-based", "settings": "0.5 h"}, "[19]": {"experiment": "Uptake in rat medulla 30 minutes after administration of the radiolabeled [11C]-compound", "type": "ADME, tissue-based, Medulla of organ", "settings": "in vivo, 0.5 h", "procedure,_shortened": "as §1"}, "[20]": {"experiment": "Uptake in rat blood 60 minutes after administration of the radiolabeled [11C]-compound", "type": "ADME, tissue-based", "settings": "1 h"}}}
{"smiles": "CCc1cc2cc(C(=O)[C@H]3CC[C@@H](OC)CC3)ccc2nc1C", "values": [{"measurement": "ID/g", "setting": "[1]", "result": 1.24, "unit": "%"}, {"measurement": "ID/g", "setting": "[2]", "result": 0.42, "unit": "%"}, {"measurement": "Ki", "setting": "[3]", "result": 2.37, "unit": "µM"}, {"measurement": "ID/g", "setting": "[4]", "result": 0.58, "unit": "%"}, {"measurement": "ID/g", "setting": "[5]", "result": 0.61, "unit": "%"}, {"measurement": "ID/g", "setting": "[6]", "result": 0.47, "unit": "%"}, {"measurement": "ID/g", "setting": "[7]", "result": 0.17, "unit": "%"}, {"measurement": "ID/g", "setting": "[8]", "result": 0.17, "unit": "%"}, {"measurement": "ID/g", "setting": "[9]", "result": 0.07, "unit": "%"}, {"measurement": "ID/g", "setting": "[10]", "result": 0.73, "unit": "%"}, {"measurement": "ID/g", "setting": "[11]", "result": 0.52, "unit": "%"}, {"measurement": "ID/g", "setting": "[12]", "result": 0.13, "unit": "%"}, {"measurement": "ID/g", "setting": "[13]", "result": 0.1, "unit": "%"}, {"measurement": "ID/g", "setting": "[14]", "result": 0.27, "unit": "%"}, {"measurement": "Ki", "setting": "[15]", "result": 0.00087, "unit": "µM"}, {"measurement": "ID/g", "setting": "[16]", "result": 0.07, "unit": "%"}, {"measurement": "ID/g", "setting": "[17]", "result": 0.1, "unit": "%"}, {"measurement": "ID/g", "setting": "[18]", "result": 0.26, "unit": "%"}, {"measurement": "ID/g", "setting": "[19]", "result": 0.13, "unit": "%"}, {"measurement": "ID/g", "setting": "[20]", "result": 0.2, "unit": "%"}]}
